Measured values as given in the RNAGym collection of RNA variant scans (doi:10.1126/science.aae0568).
Variants at the floor of the assay were thinned out.

B1: tRNA (parent)
chain: GUUCCGUUGGCGUAAUGGUAACGCGUCUCCCUCCUAAGGAGAAGACUGCGGGUUCGAGUCCCGUACGGAACG

Variants of: B1
Assay: yeast fitness relative to wild type (ratio to wild type); higher = fitter; tRNA-Arg(CCU), competitive growth, 37 C, YPD
Procedure, shortened: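 Amplicons of the tRNA-Arg(CCU) gene were sequenced, 100-nucleotide paired-end, from the start population and from each end population of a pooled yeast competition. The competition, in six parallel replicates, lasted 24 hours in YPD at 37°C. Fitness relative to wild type was calculated from changes in genotype frequencies. Genotypes had to have ≥ 100 starting reads, and estimates < 0.5 were set to 0.5.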

| Variant | yeast fitness |
| --- | --- |
| GUUCCGUUGGCCUAAUGGUUACGCAUCUCCCUCCUAAGGAGAAGACUGCGGGUUCGAGACCCGUACGGAACG | ≤ 0.5 |
| GUUCCGUUGGCCUAAUGGUACCGCGUCUCCCUCCUAAGGAGAAGACUGCGGGUUCGAGUCCCGUACGGAACG | 0.638 |
| GUUCCGUUGGCCUAAUGGUACCGCGCCCCCCUCCUAAGGAGAAGAGUGCGGGUUUGAGUCCCGUACGGAACG | ≤ 0.5 |
| GUUCCGUUGGCCUAAUGGUAGCGCGUCUCCCUCCUAAGGAGAAGACUGCGGGUUCGACUCCCGUACGGAACG | 0.892 |
| GUUCCGUUGGCCUAAUGGUAGCGCGCCUCCUUCCUAAGGAGAAGACUGCGGGUUCGAGUCCCGUACGGAACG | ≤ 0.5 |
| GUUCCGUUGGCCUAAUGGUAUCGCGUCUCCCUCCUAAGGAGUAGACUGCGGGUUCGAGUCCCGUACGGAACG | 0.611 |
| GUUCCGUUGGCCUAAUGGUAACGCGUCUCCCUCCUCAGGUGAAGACUGCGGGUUCGAGUCCCGUAUGGUACG | ≤ 0.5 |
| GUUCCGUUGGCCUAAUGGUAACGCGUCUCCCUCCUACGGAGAAGACUGCGGGUUCGAGUCCCGUACGGAACG | 0.648 |
| GUUCCGUUGGCCUAAUGGUAACGCGUCUCCCUCCUAGAGAGAAGACAGCGGGUUCGAGUCCCGUACGGAACG | ≤ 0.5 |
| GUUCCGUUGGCCUAAUGGUAACGCGUCUCCCUCCUAGGGAGAAGACUGCGGGUACGAGUCCCGUCCGGAACG | ≤ 0.5 |
| GUUCCGUUGGCCUAAUGGUAACGCGUCUCCCUCCUAUAGAGAAGACUGCGGGUUGGAGUCCCGUACGGAACG | ≤ 0.5 |
| GUUCCGUUGGCCUAAUGGUAACGCGUCUCCCUCCUAUGGAGAACACUGCGGGUUCGAGUCCCGUACGGAACG | 0.538 |
| GUUCCGUUGGCCUAAUGGUAACGCGUCUCCCUCCUAAGGCGAAGAUUGAGGGUUCGAGUCCCGAACGGAACG | ≤ 0.5 |
| GUUCCGUUGGCCUAAUGGUAACGCGUCUCCCUCCUAAGGGGAAGACUGCGGGUUCGAGUCCCGUACGGAGCG | 0.567 |
| GUUCCGUUGGCCUAAUGGUAACGCGUCUCCCUCCUAAGGGGAAGACUGCCGGUUCGAGUCCUGUACGGAACG | 0.756 |
| GUUCCGUUGGCCUAAUGGUAACGCGUCUCCCUCCUAAGGUGAAGACUGGAGGUUCGAGUCCCGUACGGAACG | ≤ 0.5 |
| GUUCCGUUGGCCUAAUGGUAACGCGUCUCCCUCCUAAGGAGGAGACUGCGGGUUCGAGUCCCGUACGGAACG | 0.902 |
| GUUCCGUUGGCCUAAUGGUAACGCGUCUCCCUCCUAAGGAGGAGACCGCGGGUUCGAGUCCCGUACGGAACG | 0.634 |
| GUUCCGUUGGCCUAAUGGUAACGCGUCUCCCUCCUAAGGAGGAGACUGCGGGUGCGAGUCCCGUACGGAACG | ≤ 0.5 |

| Variant | yeast fitness |
| --- | --- |
| GUUCCGUUGGCCUAAUGGUAACGCGUCUCCCUCCUAAGGAGUAGAUUGCGGGUUGGAGUCCCGUACGGAACG | ≤ 0.5 |
| GUUCCGUUGGCCUAAUGGUAACGCGUCUCCCUCCUAAGGAGAGGACUGCGCGUUCGAGCCCGGUACGGAUCG | ≤ 0.5 |
| GUUCCGUUGGCCUAAUGGUAACGCGUCUCCCUCCUAAGGAGAUGACUGCGGGUCCGAGUCCCGUACGGAACG | ≤ 0.5 |
| GUUCCGUUGGCCUAAUGGUAACGCGUCUCCCUCCUAAGGAGAAGGCUGCGGGUUCGAGUCCCGUACGGAACG | 0.684 |
| GUUCCGUUGGCCUAAUGGUAACGCGUCUCCCUCCUAAGGAGAAGGCUGCGGGUUCGAGUCCCGUGCGGAACG | 0.548 |
| GUUCCGUUGGCCUAAUGGUAACGCGUCUCCCUCCUAAGGAGAAGGCCGCGGGUUCGAGUCCCGUACGGAACG | 0.502 |
| GUUCCGUUGGCCUAAUGGUAACGCGUCUCCCUCCUAAGGAGAAGUCUGCGGGUUCGAGUCCCGUACGGAACG | 0.978 |
| GUUCCGUUGGCCUAAUGGUAACGCGUCUCCCUCCUAAGGAGAAGUCUGCGGGUUCGACUCCCGUUCGGAUCG | ≤ 0.5 |
| GUUCCGUUGGCCUAAUGGUAACGCGUCUCCCUCCUAAGGAGAAGACUGCGGGUUCGGGUCCCGUACGGAACG | 0.974 |
| GUUCCGUUGGCCUAAUGGUAACGCGUCUCCCUCCUAAGGAGAAGACUGCGGGUUCGUGUCCCGUACGGAACG | 0.663 |
| GUUCCGUUGGCCUAAUGGUAACGCGUCUCCCUCCUAAGGAGAAGACUGCGGGUUCGAGUCCCGUUCGGAUCG | 0.606 |
| GUUCCGUUGGCCUAAUGGUAACGCGUCUCCCUCCUAAGGAGAAGACUGCGGGUUCGAGUCCCGUUCGUAACG | 0.653 |
| GUUCCGUUGGCCUAAUGGUAACGCGUCUCCCUCCUAAGGAGAAGACUGCGGGUUCGAGUCCCGUACGGGACG | 0.82 |
| GUUCCGUUGGCCUAAUGGUAACGCGUCUCCCUCCUAAGGAGAAGACUGCGGGUUCGAGUCCCGUACGGUACG | 0.935 |
| GUUCCGUUGGCCUAAUGGUAACGCGUCUCCCUCCUAAGGAGAAGACUGCGGGUUCGAGUCCCGUACGGACCG | 0.833 |
| GUUCCGUUGGCCUAAUGGUAACGCGUCUCCCUCCUAAGGAGAAGACUGCGGGUUCGAGUCCCGUACGGAGCG | 0.845 |
| GUUCCGUUGGCCUAAUGGUAAGGCGUCUCCCUCCUAAGGAGAAGACUGCGGGUUCGAGUCCCGUACGGAACG | 1.03 |
| GUUCCGUUGGCCUAAUGGUAAGGCGUCUACCUCCUAAGGAGAGGACUGCGGGUUCGAGUCCCGUACGGAACG | ≤ 0.5 |
| GUUCCGUUGGCCUAAUGGUAAGACGUCUCCCUCCUACGGAGACGACUGCGGGUUCGAGUCCCGUACGGAACG | 0.534 |
